In ChEMBL document CHEMBL6083194, “Discovery and evaluation of 3-(2-isocyanobenzyl)-1H-indole derivatives as potential quorum sensing inhibitors for the control of Pseudomonas aeruginosa infections in vitro” (RSC Med Chem, 2024):
Converted amounts (≈) assume the structure as drawn. The source made the active and inactive calls. The calls are words filed in the database; no cut-off is given here.

Columns and labels:
Pseudomonas aeruginosa [1] = experiment: Anti-virulence effect in Pseudomonas aeruginosa PAO1 assessed as inhibition of rhamnolipid production at 25 ug/ml; type: functional; set-up: scale not given: the % may be the effect or the level left; conditions: dose 25 µg/ml
Method in brief: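 PAO1 culture supernatant from growth with compound (6.25–25 μg mL−1) at 37 °C and 180 rpm, or with DMSO or RSV (25 μg mL−1) as controls. Orcinol assay: 100 μL sample plus 0.19% orcinol in 53% H2SO4, heated 30 min at 80 °C, cooled, read at 421 nm. At least three experiments in triplicate.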

Pseudomonas aeruginosa [2] = experiment: Antibacterial activity against Pseudomonas aeruginosa PAO1 by serial dilution method; type: functional
Method in brief: (§1)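 PAO1 in LB, 37 °C. MIC by CLSI 2-fold serial dilution in Mueller–Hinton broth, inoculum 1–5 × 10^5 CFU mL−1, DMSO stocks. Growth curves: overnight culture diluted to OD600 = 0.05, subcultured to mid-log, rediluted to OD600 = 0.05, 3 mL with compound; OD620 read at 1, 3, 5, 7, 9, 11 and 24 h at 37 °C; DMSO negative control.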

[3] = Inhibition of quorum sensing system in Pseudomonas aeruginosa PAO1
Method in brief: (§2)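 Plate screen. CV026 grown overnight in LB with 50 μg ml−1 kanamycin; 15 μl seeded into 15 ml LB agar (1.0% agarose) containing 20 μM C4-HSL. PAO1 plates run in parallel. Test colonies inoculated by toothpick, incubated overnight at 37 °C. Ring of colourless viable cells around the colony scored as inhibition.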

Pseudomonas aeruginosa [4] = experiment: Inhibition of biofilm formation in Pseudomonas aeruginosa PAO1 incubated for 24 hrs crystal violet staining based SEM assay; type: functional, organism-based
[5] = Inhibition of quorum sensing system in Pseudomonas aeruginosa PAO1 assessed as reduction in C4-HSL level at 50 ug/ml incubated for 24 hrs by LC-MS/MS method; conditions: dose 50.0 µg/ml
[6] = Inhibition of quorum sensing system in Chromobacterium violaceum CV026; method in brief: as §2
Pseudomonas aeruginosa [7] = experiment: Downregulation of sdhB gene expression in Pseudomonas aeruginosa PAO1 assessed as fold decrease at 25 ug/ml by RT-qPCR analysis; type: functional; conditions: dose 25 µg/ml
Pseudomonas aeruginosa [8] = experiment: Anti-virulence effect in Pseudomonas aeruginosa PAO1 assessed as inhibition of pyocyanin production at 25 ug/ml; type: functional; set-up: scale not given: the % may be the effect or the level left; conditions: dose 25 µg/ml
Method in brief: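 Overnight PAO1 culture in LB at 37 °C, diluted to OD600 0.05 and subcultured 5–7 h to mid-log phase, then re-diluted to OD600 0.05. Grown 18 h at 37 °C and 200 rpm with compound (6.25, 12.5, 25 μg mL−1) or DMSO. Supernatant extracted into chloroform, back-extracted into 0.2 M HCl, read at 520 nm.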

[9] = Inhibition of quorum sensing system in Pseudomonas aeruginosa PAO1 assessed as reduction in 3-oxo-C12-HSL level at 6.25 to 25 ug/ml incubated for 24 hrs by LC-MS/MS method; conditions: dose 6.25-25 µg/ml
Pseudomonas aeruginosa [10] = experiment: Downregulation of rhlI gene expression in Pseudomonas aeruginosa PAO1 assessed as fold decrease at 25 ug/ml by RT-qPCR analysis; type: functional; conditions: dose 25 µg/ml
Pseudomonas aeruginosa [11] = experiment: Anti-virulence effect in Pseudomonas aeruginosa PAO1 assessed as decrease in protease level at 25 ug/ml; type: functional; set-up: scale not given: the % may be the effect or the level left; conditions: dose 25 µg/ml
Method in brief: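 Overnight PAO1 culture diluted 1:100 into LB with compound (6.25–25 μg mL−1), grown at 37 °C and 180 rpm; DMSO and RSV (25 μg mL−1) as controls. Culture supernatant mixed with 2% azocasein in 1 M Tris–HCl pH 8.0 for 15 min at 37 °C. Reaction stopped with 10% TCA, centrifuged, NaOH added, read at OD440.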

Pseudomonas aeruginosa [12] = experiment: Downregulation of pqsR gene expression in Pseudomonas aeruginosa PAO1 assessed as fold decrease at 25 ug/ml by RT-qPCR analysis; type: functional; conditions: dose 25 µg/ml
Pseudomonas aeruginosa [13] = experiment: Antibacterial activity against Pseudomonas aeruginosa PAO1 assessed as bacterial growth inhibition at 6.25 to 25 ug/ml by serial dilution method; type: functional, organism-based; conditions: dose 6.25-25 µg/ml; method in brief: as §1
Pseudomonas aeruginosa [14] = experiment: Induction of biofilm eradication in Pseudomonas aeruginosa PAO1 at 6.25 ug/ml by crystal violet staining based assay; type: functional; conditions: dose 6.25 µg/ml
Method in brief: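 PAO1 biofilms grown overnight at 37 °C in LB in 24-well plates, washed with PBS, then fresh LB with compound added and grown overnight again. Washed, methanol-fixed, crystal violet stained, ethanol solubilised, read at OD570. DMSO negative, resveratrol positive control.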

Cc1cccc(C#N)c1Cc1c[nH]c2ccccc12
Activity (Pseudomonas aeruginosa [1]): 23% | MIC (Pseudomonas aeruginosa [2]): 96 µg/mL (≈ 390 µM) | inhibition [3]: Active; Strong Inhibition Observed | inhibition (Pseudomonas aeruginosa [4]): Dose-dependent-effect | inhibition [5]: 19% | inhibition [6]: Active; Showed Higher Activity | fold change (FC) (Pseudomonas aeruginosa [7]): 2.87 | Activity (Pseudomonas aeruginosa [8]): 73% | inhibition [9]: Active | fold change (FC) (Pseudomonas aeruginosa [10]): 7.3 | Activity (Pseudomonas aeruginosa [11]): 51% | fold change (FC) (Pseudomonas aeruginosa [12]): 7.41 | Activity (Pseudomonas aeruginosa [13]): inactive | Activity (Pseudomonas aeruginosa [14]): 43%
